Assay results taken from ChEMBL document CHEMBL1137866, “N-(1-Benzylpyrrolidin-3-yl)arylbenzamides as potent and selective human dopamine D4 antagonists” (Bioorg Med Chem Lett, 2004).
Activity calls are given as the source filed them. No cut-off for these calls is given here.

What was measured:
[1] = target: T1, D(4) dopamine receptor (Homo sapiens, UniProt P21917); experiment: Ability to displace [3H]spiperone from human Dopamine receptor D4.2 stably transfected in human embryonic kidney […] cells
T1 sequence (P21917 whole entry): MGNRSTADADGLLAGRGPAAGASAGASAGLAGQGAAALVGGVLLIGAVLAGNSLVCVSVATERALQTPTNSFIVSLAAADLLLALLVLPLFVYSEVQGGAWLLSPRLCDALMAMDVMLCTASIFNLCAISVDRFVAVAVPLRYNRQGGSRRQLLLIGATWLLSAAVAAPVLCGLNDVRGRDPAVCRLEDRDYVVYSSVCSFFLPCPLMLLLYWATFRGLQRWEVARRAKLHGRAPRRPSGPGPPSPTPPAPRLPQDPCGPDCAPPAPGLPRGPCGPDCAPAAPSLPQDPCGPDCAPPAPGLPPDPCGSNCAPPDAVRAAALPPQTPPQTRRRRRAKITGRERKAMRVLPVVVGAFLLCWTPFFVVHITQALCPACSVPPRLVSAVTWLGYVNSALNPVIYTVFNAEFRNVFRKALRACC
Summary of the method: (§1)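 Radioligand binding on stably transfected cell lines: hD4 (D4.2 subtype) in HEK […] cells and hD2 (short isoform) in GH4C1 rat pituitary cells. Ki derived by Cheng–Prusoff transformation, reported as mean of at least two determinations ± SEM.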

[2] = target: T2, D(2) dopamine receptor (Homo sapiens, UniProt P14416); experiment: Ability to displace [3H]spiperone from human Dopamine receptor D2S stably transfected in GH4C1 (rat pituitary) cells; type: cell-based, Pituitary gland cell; summary of the method: as §1
[3] = target: T3, Adrenergic receptor alpha-1 (Rattus norvegicus, UniProt P15823+P23944+P43140); experiment: Binding affinity towards Alpha-1 adrenergic receptor using 7-methoxy-[3H]-prazosin as radioligand in rat frontal cortex tissue; type: tissue-based
T3 sequence (P15823 whole entry): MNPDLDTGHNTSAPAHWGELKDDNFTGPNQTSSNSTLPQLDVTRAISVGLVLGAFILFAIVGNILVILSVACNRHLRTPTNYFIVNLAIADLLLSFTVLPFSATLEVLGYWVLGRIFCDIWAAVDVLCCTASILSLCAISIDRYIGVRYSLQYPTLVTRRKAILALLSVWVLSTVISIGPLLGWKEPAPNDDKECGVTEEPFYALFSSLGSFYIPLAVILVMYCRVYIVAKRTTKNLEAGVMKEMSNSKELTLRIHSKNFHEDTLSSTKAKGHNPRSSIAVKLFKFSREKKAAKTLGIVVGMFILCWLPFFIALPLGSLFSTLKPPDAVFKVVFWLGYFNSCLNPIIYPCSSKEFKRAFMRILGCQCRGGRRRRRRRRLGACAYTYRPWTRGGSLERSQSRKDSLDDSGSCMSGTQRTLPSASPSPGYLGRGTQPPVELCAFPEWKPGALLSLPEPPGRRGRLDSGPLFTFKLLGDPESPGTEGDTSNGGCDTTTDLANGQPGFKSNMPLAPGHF
T3 sequence (P23944 whole entry): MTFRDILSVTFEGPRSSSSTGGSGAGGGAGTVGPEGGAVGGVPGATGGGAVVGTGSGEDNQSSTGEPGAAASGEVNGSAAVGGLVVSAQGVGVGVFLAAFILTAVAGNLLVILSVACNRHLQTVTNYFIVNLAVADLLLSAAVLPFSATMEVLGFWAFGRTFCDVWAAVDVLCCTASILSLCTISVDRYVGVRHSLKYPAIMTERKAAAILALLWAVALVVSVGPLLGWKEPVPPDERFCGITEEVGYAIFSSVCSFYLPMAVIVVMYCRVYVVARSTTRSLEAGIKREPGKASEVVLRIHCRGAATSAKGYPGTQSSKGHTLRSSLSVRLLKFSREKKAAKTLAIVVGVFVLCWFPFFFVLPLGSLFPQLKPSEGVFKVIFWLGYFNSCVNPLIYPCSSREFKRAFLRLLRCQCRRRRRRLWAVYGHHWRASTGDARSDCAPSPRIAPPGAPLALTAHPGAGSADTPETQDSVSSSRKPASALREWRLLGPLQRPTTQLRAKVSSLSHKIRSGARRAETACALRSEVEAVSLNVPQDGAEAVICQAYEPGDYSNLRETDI
T3 sequence (P43140 whole entry): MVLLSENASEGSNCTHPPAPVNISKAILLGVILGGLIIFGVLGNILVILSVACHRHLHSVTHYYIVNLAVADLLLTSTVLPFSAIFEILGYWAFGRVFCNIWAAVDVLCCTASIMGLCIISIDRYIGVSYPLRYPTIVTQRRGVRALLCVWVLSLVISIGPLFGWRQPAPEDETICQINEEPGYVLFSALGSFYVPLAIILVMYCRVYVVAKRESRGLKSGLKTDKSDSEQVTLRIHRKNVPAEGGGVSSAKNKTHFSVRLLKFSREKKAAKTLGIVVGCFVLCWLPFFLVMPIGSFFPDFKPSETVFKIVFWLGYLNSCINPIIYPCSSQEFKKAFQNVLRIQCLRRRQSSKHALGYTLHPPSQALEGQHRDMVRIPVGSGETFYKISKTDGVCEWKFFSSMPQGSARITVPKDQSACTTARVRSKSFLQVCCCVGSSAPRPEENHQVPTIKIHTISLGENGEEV
Summary of the method: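 Rat frontal cortex tissue as α1 receptor source, 7-methoxy-[3H]-prazosin as radioligand, clozapine as reference. Ki obtained by Cheng–Prusoff transformation; mean of at least two determinations ± SEM.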

[4] = target: T4, Adrenergic receptor alpha-1 (Rattus norvegicus) (UniProt P15823+P23944+P43140); experiment: Inhibition of 7-methoxy-[3H]-prazosin binding to Alpha-1 adrenergic receptor in rat frontal cortex tissue at 100 nM
[5] = target: T2, D(2) dopamine receptor; experiment: Inhibition of [3H]spiperone binding to human Dopamine receptor D2S stably transfected in GH4C1 (rat pituitary) cells at 100 nM; conditions: Pituitary gland cell
[6] = target: T5, D(4) dopamine receptor (Homo sapiens) (UniProt P21917); experiment: Inhibition of [3H]spiperone binding to human Dopamine receptor D4.2 stably transfected in human embryonic kidney […] cells at 100 nM
T5 sequence (whole entry): T1 sequence (P21917 whole entry)

[7] = target: T4, Adrenergic receptor alpha-1 (Rattus norvegicus); experiment: Inhibition of 7-methoxy-[3H]-prazosin binding to Alpha-1 adrenergic receptor in rat frontal cortex tissue at 100 nM; IA denotes inactive
[8] = target: T2, D(2) dopamine receptor; experiment: Inhibition of [3H]spiperone binding to human Dopamine receptor D2S stably transfected in GH4C1 (rat pituitary) cells at 100 nM; IA denotes inactive; conditions: Pituitary gland cell
[9] = target: T1, D(4) dopamine receptor; experiment: Inhibitory concentration required to reverse the dopamine inhibition of forskolin-stimulated adenyl cyclase activity in CHO cells stably expressing hD4 receptor; type: functional, cell-based

T2 sequence (P14416 whole entry): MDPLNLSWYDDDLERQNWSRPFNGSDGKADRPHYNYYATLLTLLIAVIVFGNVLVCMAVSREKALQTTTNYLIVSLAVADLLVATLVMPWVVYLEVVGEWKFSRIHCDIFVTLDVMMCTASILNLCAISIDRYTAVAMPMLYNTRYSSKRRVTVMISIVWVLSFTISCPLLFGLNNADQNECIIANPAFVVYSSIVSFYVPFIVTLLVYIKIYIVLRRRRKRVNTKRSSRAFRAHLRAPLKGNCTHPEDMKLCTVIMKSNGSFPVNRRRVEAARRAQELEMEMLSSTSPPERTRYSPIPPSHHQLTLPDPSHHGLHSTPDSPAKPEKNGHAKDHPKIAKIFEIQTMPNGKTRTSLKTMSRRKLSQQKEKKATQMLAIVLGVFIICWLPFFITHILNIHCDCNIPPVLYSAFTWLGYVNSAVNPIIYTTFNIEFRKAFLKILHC

O=C(N[C@H]1CCN(Cc2ccccc2)C1)c1cccc(-c2ccsc2)c1
Ki [1]: 2 nM | Ki [2]: 70 nM | Ki [3]: 140 nM

O=C(N[C@@H]1CCN(Cc2ccccc2)C1)c1ccc(-c2cccs2)cc1
Ki [1]: 24 nM | Ki [2]: 1500 nM | Ki [3]: 330 nM

O=Cc1ccc(-c2ccc(C(=O)NC3CCN(Cc4ccccc4)C3)cc2)cc1 (configuration not stated)
Ki [1]: 70 nM | Ki [2]: 3700 nM

O=C(N[C@@H]1CCN(Cc2ccccc2)C1)c1cccc(-c2ccsc2)c1
Ki [1]: 3.4 nM | Ki [2]: 94 nM | Ki [3]: 170 nM

CSc1ccc(-c2ccc(C(=O)NC3CCN(Cc4ccccc4)C3)cc2)cc1 (configuration not stated)
Ki [1]: 17 nM | Ki [2]: 4000 nM

O=C(NC1CCN(Cc2ccccc2)C1)c1cccc(-c2ccccc2)c1 (configuration not stated)
Ki [1]: 4 nM | Ki [2]: 150 nM

O=C(NC1CCN(Cc2ccccc2)C1)c1ccc(-c2ccc(Cl)cc2)cc1 (configuration not stated)
Ki [1]: 5 nM | Ki [2]: 2600 nM

O=C(N[C@@H]1CCN(Cc2ccccc2)C1)c1ccc(-c2ccsc2)cc1
Ki [1]: 18 nM | Ki [2]: 900 nM | Ki [3]: 170 nM

O=C(NC1CCN(Cc2ccccc2)C1)c1ccc(-c2ccsc2)cc1 (configuration not stated)
Ki [1]: 2 nM | Ki [2]: 1200 nM

O=C(NC1CCN(Cc2ccccc2)C1)c1ccc(-c2cccs2)cc1 (configuration not stated)
Ki [1]: 3 nM | Ki [2]: 840 nM

O=C(N[C@H]1CCN(Cc2ccccc2)C1)c1ccc(-c2cccs2)cc1
Ki [1]: 3 nM | Ki [2]: 980 nM | Ki [3]: 1200 nM

O=C(N[C@H]1CCN(Cc2ccccc2)C1)c1cccc(-c2cccs2)c1
Ki [1]: 1.5 nM | Ki [2]: 60 nM | Ki [3]: 160 nM

CN(C(=O)c1ccc(-c2ccsc2)cc1)[C@H]1CCN(Cc2ccccc2)C1
inhibition [4]: 0.29% | inhibition [5]: 7.4% | inhibition [6]: 40%

O=C(NC1CCN(Cc2ccccc2)C1)c1ccc(-c2ccc(F)cc2)cc1 (configuration not stated)
Ki [1]: 8 nM | Ki [2]: 120 nM

O=Cc1ccccc1-c1ccc(C(=O)NC2CCN(Cc3ccccc3)C2)cc1 (configuration not stated)
Ki [1]: 36 nM | Ki [2]: 3100 nM

O=S(=O)(N[C@H]1CCN(Cc2ccccc2)C1)c1ccc(-c2cccs2)cc1
inhibition [6]: 13% | inhibition [7]: inactive | inhibition [8]: inactive

Nc1cccc(-c2ccc(C(=O)NC3CCN(Cc4ccccc4)C3)cc2)c1 (configuration not stated)
Ki [1]: 24 nM | Ki [2]: 5000 nM

O=C(NC1CCN(Cc2ccccc2)C1)c1ccc(-c2cccc(F)c2)cc1 (configuration not stated)
Ki [1]: 17 nM | Ki [2]: 4000 nM

O=C(N[C@H]1CCN(Cc2ccccc2)C1)c1ccc(-c2ccsc2)cc1
Ki [1]: 2 nM | Ki [2]: 1000 nM | Ki [3]: 610 nM

O=C(NC1CCN(Cc2ccccc2)C1)c1ccc(-c2ccccc2)cc1 (configuration not stated)
IC50 [9]: 1500 nM | Ki [1]: 3 nM | Ki [2]: 600 nM

O=C(NC1CCN(Cc2ccccc2)C1)c1ccc(-c2ccc(C(F)(F)F)cc2)cc1 (configuration not stated)
Ki [1]: 17 nM | Ki [2]: 8000 nM
